Drawing on ChEMBL document CHEMBL1157863, “Synthesis and antiviral activity of new acrylamide derivatives containing 1,2,3-thiadiazole as inhibitors of hepatitis B virus replication” (Eur J Med Chem, 2010), this text covers IC50, selectivity ratio and CC50 for 11 compounds.

Values after ≈ are worked out from the molar mass of the structure shown.

The subject of the first series is Hepatitis B virus. The series can be described thus: Antiviral activity against HBV infected in HepG2(2.2.15) cells assessed as inhibition of viral early antigen secretion after 8 days by radio immunoassay. As to conditions: HepG2 2.2.15, 192 h; call rule not given here. Type of series: functional, organism-based. Summed up:
(§1)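 Confluent 2.2.15 cultures were dosed at several concentrations in RPMI 1640 with 2% FBS, with fresh medium and compound each day for 8 days and untreated cell controls. HBsAg and HBeAg secreted into the supernatant were quantified by radioimmunoassay kits.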
One may read the IC50 as the concentration needed to halve the response being measured. On to `Cc1nnsc1C(=O)N/C(C(=O)N1CCCCC1)=C(\Cl)c1ccccc1`, for which the IC50 stood at 12.3 µg/mL (≈ 31.4 µM).

Test system in the next series: not listed separately
In words: Selectivity index, ratio of TC50 for human HepG2(2.2.15) cells to IC50 for Hepatitis B virus early antigen secretion. In kind it is toxicity.
Conditions: not given
With `Cc1nnsc1C(=O)N/C(C(=O)N1CCCCC1)=C(\Cl)c1ccccc1`, the selectivity ratio came to 5.23.

The next series has as its system Hepatitis B virus. The series can be described thus: Antiviral activity against HBV infected in HepG2(2.2.15) cells assessed as inhibition of viral surface antigen secretion after 8 days by radio immunoassay. In kind it is functional, organism-based.
Conditions: not given
Summed up:
as §1
As to `Cc1nnsc1C(=O)N/C(C(=O)N1CCOCC1)=C(\Br)c1snnc1C`, the IC50 entry was “Not Active”.

As for `Cc1nnsc1C(=O)N/C(C(=O)N1CCCCC1)=C(\Br)c1ccccc1`, the IC50 result is reported as “Not Active”.

Consider `Cc1nnsc1C(=O)N/C(C(=O)N1CCCCC1)=C(\Br)c1ccccc1Cl`, for which the IC50 entry is given as “Not Active”.

With `Cc1nnsc1C(=O)N/C(C(=O)N1CCCCC1)=C(\Br)c1ccc(Cl)cc1`, the IC50 entry was “Not Active”.

Turning to `Cc1nnsc1C(=O)N/C(C(=O)N1CCCCC1)=C(\Cl)c1ccccc1`, the IC50 result is reported as “Not Active”.

With `Cc1nnsc1/C(Br)=C(/NC(=O)c1ccccc1)C(=O)N1CCCCC1`, the concentration for half-maximal inhibition (IC50) entry is recorded as “Not Active”.

In the case of `Cc1nnsc1/C(Br)=C(/NC(=O)c1ccccc1)C(=O)N1CCOCC1`, the IC50 entry is “Not Active”.

As to `CCN(CC)C(=O)/C(NC(=O)c1ccccc1)=C(/Br)c1snnc1C`, the IC50 entry was “Not Active”.

As for `Cc1nnsc1/C(Cl)=C(/NC(=O)c1ccccc1)C(=O)N1CCOCC1`, the IC50 entry is on record as “Not Active”.

As for `Cc1nnsc1/C=C(/NC(=O)c1ccccc1)C(=O)N1CCCCC1`, the IC50 entry was “Not Active”.

In the case of `Nc1ccn([C@@H]2CS[C@H](CO)O2)c(=O)n1` [LAMIVUDINE], the IC50 entry is on record as “Not Active”.

Test system in another series: not listed separately
In words: Selectivity index, ratio of TC50 for human HepG2(2.2.15) cells to IC50 for Hepatitis B virus DNA replication. Type of series: toxicity.
Conditions: not given
As to `Cc1nnsc1C(=O)N/C(C(=O)N1CCCCC1)=C(\Br)c1ccccc1Cl`, the selectivity ratio was determined as 8.29.

Consider `Cc1nnsc1C(=O)N/C(C(=O)N1CCCCC1)=C(\Br)c1ccc(Cl)cc1`, for which the selectivity ratio was 4.96.

On to `Cc1nnsc1/C(Br)=C(/NC(=O)c1ccccc1)C(=O)N1CCCCC1`, for which the selectivity ratio is 21.4.

As for `Cc1nnsc1/C(Br)=C(/NC(=O)c1ccccc1)C(=O)N1CCOCC1`, the selectivity ratio stood at 10.9.

`Nc1ccn([C@@H]2CS[C@H](CO)O2)c(=O)n1` [LAMIVUDINE]: the selectivity ratio turned out to be 65.

Test system in the next series: not listed separately
The series can be described thus: Cytotoxicity against human HepG2(2.2.15) cells after 9 days by neutral red dye uptake assay. As to conditions: read-out: TC50.
Turning to `Cc1nnsc1C(=O)N/C(C(=O)N1CCOCC1)=C(\Br)c1snnc1C`, the CC50 at 216 h was 47.7 µg/mL (≈ 104 µM).

On to `Cc1nnsc1C(=O)N/C(C(=O)N1CCCCC1)=C(\Br)c1ccccc1`, for which the CC50 at 216 h came to 111 µg/mL (≈ 255 µM).

On to `Cc1nnsc1C(=O)N/C(C(=O)N1CCCCC1)=C(\Br)c1ccccc1Cl`, for which the CC50 at 216 h amounted to 86.2 µg/mL (≈ 184 µM).

`Cc1nnsc1C(=O)N/C(C(=O)N1CCCCC1)=C(\Br)c1ccc(Cl)cc1`: the CC50 at 216 h amounted to 17.8 µg/mL (≈ 37.9 µM).

Take `Cc1nnsc1C(=O)N/C(C(=O)N1CCCCC1)=C(\Cl)c1ccccc1`: the CC50 at 216 h amounted to 64.2 µg/mL (≈ 164 µM).

With `Cc1nnsc1/C(Br)=C(/NC(=O)c1ccccc1)C(=O)N1CCCCC1`, the CC50 at 216 h came out at 192 µg/mL (≈ 442 µM).

Take `Cc1nnsc1/C(Br)=C(/NC(=O)c1ccccc1)C(=O)N1CCOCC1`: the CC50 at 216 h amounted to 333 µg/mL (≈ 762 µM).

As to `CCN(CC)C(=O)/C(NC(=O)c1ccccc1)=C(/Br)c1snnc1C`, the CC50 at 216 h was determined as 86.2 µg/mL (≈ 204 µM).

On to `Cc1nnsc1/C(Cl)=C(/NC(=O)c1ccccc1)C(=O)N1CCOCC1`, for which the CC50 at 216 h worked out at 577 µg/mL (≈ 1470 µM).

On to `Cc1nnsc1/C=C(/NC(=O)c1ccccc1)C(=O)N1CCCCC1`, for which the CC50 at 216 h turned out to be 231 µg/mL (≈ 648 µM).

As for `Nc1ccn([C@@H]2CS[C@H](CO)O2)c(=O)n1` [LAMIVUDINE], the CC50 at 216 h was 962 µg/mL (≈ 4190 µM).

The test system of another series is Hepatitis B virus. In words: Antiviral activity against HBV infected in HepG2(2.2.15) cells assessed as inhibition of viral DNA replication after 8 days by dot blot hybridization. As to conditions: Hepatitis B virus, HepG2 2.2.15, 192 h; read-out: IC50.
Consider `Cc1nnsc1C(=O)N/C(C(=O)N1CCCCC1)=C(\Br)c1ccccc1Cl`, for which the IC50 worked out at 10.4 µg/mL (≈ 22.1 µM).

Consider `Cc1nnsc1C(=O)N/C(C(=O)N1CCCCC1)=C(\Br)c1ccc(Cl)cc1`, for which the IC50 was 3.59 µg/mL (≈ 7.64 µM).

Turning to `Cc1nnsc1/C(Br)=C(/NC(=O)c1ccccc1)C(=O)N1CCCCC1`, the IC50 came to 9 µg/mL (≈ 20.7 µM).

On to `Cc1nnsc1/C(Br)=C(/NC(=O)c1ccccc1)C(=O)N1CCOCC1`, for which the IC50 stood at 30.5 µg/mL (≈ 69.8 µM).

Consider `Nc1ccn([C@@H]2CS[C@H](CO)O2)c(=O)n1` [LAMIVUDINE], for which the IC50 came out at 14.8 µg/mL (≈ 64.6 µM).

The same series, now with this note: hepg2 2.2.15.
Regarding `Cc1nnsc1C(=O)N/C(C(=O)N1CCOCC1)=C(\Br)c1snnc1C`, the IC50 result is recorded as “Not Active”.

Regarding `Cc1nnsc1C(=O)N/C(C(=O)N1CCCCC1)=C(\Br)c1ccccc1`, the IC50 entry is “Not Active”.

`Cc1nnsc1C(=O)N/C(C(=O)N1CCCCC1)=C(\Cl)c1ccccc1`: the IC50 entry is on record as “Not Active”.

Regarding `CCN(CC)C(=O)/C(NC(=O)c1ccccc1)=C(/Br)c1snnc1C`, the IC50 result is reported as “Not Active”.

Turning to `Cc1nnsc1/C(Cl)=C(/NC(=O)c1ccccc1)C(=O)N1CCOCC1`, the IC50 result is on record as “Not Active”.

`Cc1nnsc1/C=C(/NC(=O)c1ccccc1)C(=O)N1CCCCC1`: the IC50 entry is on record as “Not Active”.
